The results in this text go back to ChEMBL document CHEMBL1949620, “Cyclolinopeptide derivatives modify methotrexate-induced suppression of the humoral immune response in mice” (Eur J Med Chem, 2011).

Common to all, as to type: functional, cell-based
The test system of experiment [1] is Splenocyte. Nature of the experiment: Immunoregulatory activity against methotrexate-induced decrease of humoral immune response in SRBC primed BALB/c mouse splenocytes assessed as increase of antibody forming cells at 10 ug/ml after 4 days. A digest of the protocol: (§1)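 Female BALB/c mice, 12 weeks old, primed i.p. with 0.2 ml of 1% SRBC. Splenocytes taken 4 days later and cultured at 5×10⁶/ml in RPMI 1640 with 10% FCS, glutamine, pyruvate, 2-mercaptoethanol and antibiotics, plus 0.05 ml of 0.005% SRBC. Peptides (in Cremophor/ethanol, diluted in RPMI) added at culture start; MTX (0.25, 0.5 or 1.0 mM) added at 24 h. After 4 days, AFC counted by agar-gel local haemolysis; Student's t-test.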

The test system of experiment [2] is Splenocyte. The experiment can be described thus: Immunoregulatory activity against methotrexate-induced decrease of humoral immune response in SRBC primed BALB/c mouse splenocytes assessed as increase of antibody forming cells at 1 ug/ml after 4 days. Put shortly:
as §1

Experiment [3] relates to Splenocyte. Nature of the experiment: Immunostimulatory activity in SRBC primed BALB/c mouse splenocytes assessed as humoral immune response by measuring inhibition of antibody forming cells at 10 ug/ml after 4 days. A digest of the protocol:
(§2)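 Splenocytes from female BALB/c mice (12 weeks old) primed i.p. with 0.2 ml of 1% SRBC and harvested after 4 days. Cells cultured at 5×10⁶/ml in RPMI 1640 with 10% FCS and supplements, with 0.05 ml of 0.005% SRBC antigen. Peptide (Cremophor/ethanol stock diluted in RPMI) added at initiation, no MTX. Antibody-forming cells counted by local haemolysis in agar after 4 days; Student's t-test.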

Experiment [4] relates to Splenocyte. Nature of the experiment: Immunostimulatory activity in SRBC primed BALB/c mouse splenocytes assessed as humoral immune response by measuring increase of antibody forming cells at 0.25 to 1 mM after 4 days. The settings on record: 1 to 10 ug/ml, in the assay text read “at 1 to 10 ug/ml” for “at 0.25 to 1 mM”. Put shortly:
as §1

Experiment [5] has as its system Splenocyte. Nature of the experiment: Immunoregulatory activity against methotrexate-induced decrease of humoral immune response in SRBC primed BALB/c mouse splenocytes assessed as increase of antibody forming cells at […] after 4 days. Put shortly: as §1
For experiment [6], the system named is Splenocyte. Nature of the experiment: Immunostimulatory activity in SRBC primed BALB/c mouse splenocytes assessed as humoral immune response by measuring increase of antibody forming cells after 4 days. A digest of the protocol: as §2
Experiment [7] concerns Splenocyte. Nature of the experiment: Immunoregulatory activity against methotrexate-induced decrease of humoral immune response in SRBC primed BALB/c mouse splenocytes assessed as increase of antibody forming cells at 0.1 ug/ml after 4 days. Put shortly:
as §1

Experiment [8] relates to Splenocyte. Nature of the experiment: Immunostimulatory activity in SRBC primed BALB/c mouse splenocytes assessed as humoral immune response by measuring increase of antibody forming cells at 1 ug/ml after 4 days. A digest of the protocol: as §2

Active and inactive are the calls of the source. The calls are words filed in the database; no cut-off is given here. Peptide text beside a SMILES is read from it.

Consider `CC[C@H](C)[C@@H]1NC(=O)[C@H](CC(C)C)NC(=O)[C@@H](Cc2ccccc2)N2CCN(C(=O)[C@@H]3CCCN3C(=O)[C@@H]3CCCN3C(=O)[C@H](C(C)C)NC(=O)[C@H](CC(C)C)NC(=O)[C@H]([C@@H](C)CC)NC1=O)[C@H](Cc1ccccc1)C2=O`, for which, in the experiment with Splenocyte [1], the “increase of antibody forming cells” value is “Active”. Further, in the experiment with Splenocyte [2], the inhibition result was “Active”.
In the case of `CC[C@H](C)[C@@H]1NC(=O)[C@H](CC(C)C)NC(=O)[C@H](Cc2ccccc2)N2CCN(C(=O)[C@@H]3CCCN3C(=O)[C@@H]3CCCN3C(=O)[C@H](C(C)C)NC(=O)[C@H](CC(C)C)NC(=O)[C@H]([C@@H](C)CC)NC1=O)[C@@H](Cc1ccccc1)C2=O`, in the experiment on Splenocyte [3], the inhibition entry was “Active”. In the experiment on Splenocyte [1], the “increase of antibody forming cells” value is “Active”.
As to `CC[C@H](C)[C@H](NC(=O)[C@@H](NC(=O)[C@H](CC(C)C)NC(=O)[C@@H](Cc1ccccc1)N1CCN(C(=O)[C@@H]2CCCN2C(=O)[C@@H]2CCCN2C(=O)[C@@H](NC(=O)[C@@H](N)CC(C)C)C(C)C)[C@H](Cc2ccccc2)C1=O)[C@@H](C)CC)C(=O)O`, the outcome in the experiment with Splenocyte [4] was Active. Further, the “increase of antibody forming cells” value in the experiment with Splenocyte [1] was “Active”.
With `CC[C@H](C)[C@H](NC(=O)[C@@H](NC(=O)[C@H](CC(C)C)NC(=O)[C@H](Cc1ccccc1)N1CCN(C(=O)[C@@H]2CCCN2C(=O)[C@@H]2CCCN2C(=O)[C@@H](NC(=O)[C@@H](N)CC(C)C)C(C)C)[C@@H](Cc2ccccc2)C1=O)[C@@H](C)CC)C(=O)O`, the result in the experiment on Splenocyte [4] was inactive. Also, in the experiment with Splenocyte [5], the inhibition entry was “Active”.
Take `CC[C@H](C)[C@@H]1NC(=O)[C@H](CC(C)C)NC(=O)[C@H](Cc2ccccc2)NC(=O)[C@H](Cc2ccccc2)NC(=O)[C@@H]2CCCN2C(=O)[C@@H]2CCCN2C(=O)[C@H](C(C)C)NC(=O)[C@H](CC(C)C)NC(=O)[C@H]([C@@H](C)CC)NC1=O` (cyclo(FFLIILVPP)): the Activity entry with Splenocyte [6] was “Dose-dependent effect”. For the same compound, the inhibition result with Splenocyte [3], in the experiment on Splenocyte [7] and in the experiment with Splenocyte [2] was “Active” throughout. Besides, the “increase of antibody forming cells” value in the experiment on Splenocyte [1] is “Active”. Moreover, the result in the experiment with Splenocyte [8] was inactive.
Turning to H-LVPPFFLII-OH, the result in the experiment on Splenocyte [4] was inactive. For the same compound, the “increase of antibody forming cells” value in the experiment with Splenocyte [1] is “Active”.
